Reference: ChEMBL document CHEMBL5653632, “PRMT5 inhibition disrupts splicing and stemness in glioblastoma” (Nat Commun, 2021)
The source made the active and inactive calls. No cut-off for these calls is given here.

Key:
G583 [1] = experiment: Inhibition of colony formation in human G583 cells assessed as reduction in sphere forming capacity at 1 uM incubated for 14 days by limiting dilution assay; format: functional, cell-based; details: time 14.0 day
Method in brief: (§1)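 Each GSC line was seeded on non-adherent 96-well plates in 1:2 serial dilutions from 2000 to 4 cells per well, six replicates per dilution, in adherent-culture medium. Treatment was 1 µM, with SGC2096 and DMSO as controls, added on day 1 and replenished weekly. Wells were scored for spheres at 1 and 2 weeks, and sphere frequency was estimated by ELDA (single-hit model). n = 3.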

[2] = Antiproliferative activity against human G861 cells incubated for 9 to 12 days by IncuCyte zoom live-cell imaging analysis; format: functional, cell-based
Method in brief: (§2)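 Adherent culture on poly-L-ornithine/laminin in serum-free NS-A medium with EGF and bFGF (10 ng/mL each) and heparin. Nine concentrations (3 nM–30 µM), three technical replicates per dose, DMSO control, medium and drug refreshed every 5 days, run until DMSO wells were confluent (9–20 days). Confluence was imaged live and normalized to DMSO. Curves were taken at the 95th percentile of time to DMSO confluence, and AAC was calculated.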

[3] = molecular target: Protein arginine N-methyltransferase 5 (Homo sapiens) (UniProt O14744); experiment: Inhibition of PRMT5 in human G729 cells assessed as reduction in SDMA level at 1 uM after 7 days by Western blot analysis; format: cell-based; details: time 7.0 day
[4] = Antiproliferative activity against human G626 cells incubated for 9 to 12 days by IncuCyte zoom live-cell imaging analysis; format: functional, cell-based; method in brief: as §2
[5] = Antiproliferative activity against human G702 cells incubated for 9 to 12 days by IncuCyte zoom live-cell imaging analysis; format: functional, cell-based; method in brief: as §2
[6] = Antiproliferative activity against human G564 cells incubated for 9 to 12 days by IncuCyte zoom live-cell imaging analysis; format: functional, cell-based; method in brief: as §2
[7] = Antiproliferative activity against human BT147 cells incubated for 9 to 12 days by IncuCyte zoom live-cell imaging analysis; format: functional, cell-based
[8] = Antiproliferative activity against human G876 cells incubated for 9 to 12 days by IncuCyte zoom live-cell imaging analysis; format: functional, cell-based; method in brief: as §2
[9] = Antiproliferative activity against human BT143 cells incubated for 9 to 12 days by IncuCyte zoom live-cell imaging analysis; format: functional, cell-based
[10] = Antiproliferative activity against human G523 cells incubated for 9 to 12 days by IncuCyte zoom live-cell imaging analysis; format: functional, cell-based; method in brief: as §2
[11] = Antiproliferative activity against human HF6562 cells incubated for 9 to 12 days by IncuCyte zoom live-cell imaging analysis; format: functional, cell-based; method in brief: as §2
[12] = Antiproliferative activity against human BT069 cells incubated for 9 to 12 days by IncuCyte zoom live-cell imaging analysis; format: functional, cell-based
G411 [13] = experiment: Inhibition of colony formation in human G411 cells assessed as reduction in sphere forming capacity at 1 uM incubated for 14 days by limiting dilution assay; format: functional, cell-based; details: time 14.0 day; method in brief: as §1
[14] = Antiproliferative activity against human G561 cells incubated for 9 to 12 days by IncuCyte zoom live-cell imaging analysis; format: functional, cell-based; method in brief: as §2
G561 [15] = experiment: Inhibition of colony formation in human G561 cells assessed as reduction in sphere forming capacity at 1 uM incubated for 14 days by limiting dilution assay; format: functional, cell-based; details: time 14.0 day; method in brief: as §1
G411 [16] = experiment: Induction of apoptosis in human G411 cells at 1 uM after 5 days by Annexin-V staining based IncuCyte live cell imaging analysis; format: functional; details: time 5.0 day
[17] = Antiproliferative activity against human BT119 cells incubated for 9 to 12 days by IncuCyte zoom live-cell imaging analysis; format: functional, cell-based
[18] = molecular target: Protein arginine N-methyltransferase 5 (Homo sapiens) (UniProt O14744); experiment: Inhibition of PRMT5 in human G561 cells assessed as reduction in SDMA level at 1 uM after 5 days by Western blot analysis; format: cell-based; details: time 5.0 day
Method in brief: (§3)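 Symmetric dimethylarginine on SmB/B' was measured by western blot with IRDye secondary antibodies and infrared imaging.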

[19] = Antiproliferative activity against human G851 cells incubated for 9 to 12 days by IncuCyte zoom live-cell imaging analysis; format: functional, cell-based; method in brief: as §2
[20] = Antiproliferative activity against human HF5205 cells incubated for 9 to 12 days by IncuCyte zoom live-cell imaging analysis; format: functional, cell-based; method in brief: as §2
G411 [21] = experiment: Induction of senescence in human G411 cells at 1 uM after 5 days by SA-beta-galactosidase based assay; format: functional, cell-based; details: time 5.0 day
Method in brief: (§4)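 GSCs were treated at 1 µM for 5 days, with SGC2096 and DMSO as controls and n = 3. Cells were fixed in 4% paraformaldehyde for 5 min at RT, stained overnight with SA-β-gal solution, and counterstained with nuclear fast red. Blue cells were counted as a fraction of total cells.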

[22] = molecular target: Protein arginine N-methyltransferase 5 (Homo sapiens) (UniProt O14744); experiment: Inhibition of PRMT5 in HFNS cells assessed as reduction in SDMA level at 1 uM after 5 days by Western blot analysis; format: cell-based; details: time 5.0 day
[23] = Antiproliferative activity against human G837 cells incubated for 9 to 12 days by IncuCyte zoom live-cell imaging analysis; format: functional, cell-based; method in brief: as §2
[24] = molecular target: Protein arginine N-methyltransferase 5 (Homo sapiens) (UniProt O14744); experiment: Inhibition of PRMT5 in human G797 cells assessed as reduction in SDMA level at 1 uM after 7 days by Western blot analysis; format: cell-based; details: time 7.0 day
[25] = Antiproliferative activity against human G800 cells incubated for 9 to 12 days by IncuCyte zoom live-cell imaging analysis; format: functional, cell-based; method in brief: as §2
[26] = Antiproliferative activity against human G799 cells incubated for 9 to 12 days by IncuCyte zoom live-cell imaging analysis; format: functional, cell-based; method in brief: as §2
[27] = Antiproliferative activity against human G895 cells incubated for 9 to 12 days by IncuCyte zoom live-cell imaging analysis; format: functional, cell-based; method in brief: as §2
G729 [28] = experiment: Induction of apoptosis in human G729 cells at 1 uM after 5 days by Annexin-V staining based IncuCyte live cell imaging analysis; format: functional; details: time 5.0 day
G561 [29] = experiment: Antiproliferative activity against human G561 cells at 1 uM incubated for 9 to 12 days by IncuCyte zoom live-cell imaging analysis; format: functional, cell-based; details: time 9-12 day
Method in brief: (§5)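 Adherent GSCs were cultured in serum-free medium with EGF and bFGF on poly-L-ornithine/laminin and plated in triplicate in 96-well plates. They were treated at 1 µM, with 1 µM SGC2096 or 0.05% DMSO as controls, for 9–12 days or until DMSO wells were confluent. Medium with drug was refreshed every 5 days. IncuCyte confluence was imaged every 8 h and normalized to each well's initial confluence.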

[30] = molecular target: Protein arginine N-methyltransferase 5 (Homo sapiens) (UniProt O14744); experiment: Inhibition of PRMT5 in human G411 cells assessed as reduction in SDMA level at 1 uM after 5 days by Western blot analysis; format: cell-based; details: time 5.0 day; method in brief: as §3
[31] = molecular target: Protein arginine N-methyltransferase 5 (Homo sapiens) (UniProt O14744); experiment: Inhibition of PRMT5 in human G583 cells assessed as reduction in SDMA level at 1 uM after 5 days by Western blot analysis; format: cell-based; details: time 5.0 day; method in brief: as §3
[32] = Antiproliferative activity against human G583 cells incubated for 9 to 12 days by IncuCyte zoom live-cell imaging analysis; format: functional, cell-based; method in brief: as §2
G583 [33] = experiment: Induction of senescence in human G583 cells at 1 uM after 5 days by SA-beta-galactosidase based assay; format: functional, cell-based; details: time 5.0 day; method in brief: as §4
G583 [34] = experiment: Antiproliferative activity against human G583 cells at 1 uM incubated for 9 to 12 days by IncuCyte zoom live-cell imaging analysis; format: functional, cell-based; details: time 9-12 day; method in brief: as §5
[35] = molecular target: Protein arginine N-methyltransferase 5 (Homo sapiens) (UniProt O14744); experiment: Inhibition of PRMT5 in human G549 cells assessed as reduction in SDMA level at 1 uM after 7 days by Western blot analysis; format: cell-based; details: time 7.0 day
G729 [36] = experiment: Induction of senescence in human G729 cells at 1 uM after 5 days by SA-beta-galactosidase based assay; format: functional, cell-based; details: time 5.0 day; method in brief: as §4
G411 [37] = experiment: Antiproliferative activity against human G411 cells at 1 uM incubated for 9 to 12 days by IncuCyte zoom live-cell imaging analysis; format: functional, cell-based; details: time 9-12 day; method in brief: as §5
[38] = Antiproliferative activity against human HF7450 cells incubated for 9 to 12 days by IncuCyte zoom live-cell imaging analysis; format: functional, cell-based; method in brief: as §2

Chain of Protein arginine N-methyltransferase 5 (Homo sapiens) (O14744 whole entry): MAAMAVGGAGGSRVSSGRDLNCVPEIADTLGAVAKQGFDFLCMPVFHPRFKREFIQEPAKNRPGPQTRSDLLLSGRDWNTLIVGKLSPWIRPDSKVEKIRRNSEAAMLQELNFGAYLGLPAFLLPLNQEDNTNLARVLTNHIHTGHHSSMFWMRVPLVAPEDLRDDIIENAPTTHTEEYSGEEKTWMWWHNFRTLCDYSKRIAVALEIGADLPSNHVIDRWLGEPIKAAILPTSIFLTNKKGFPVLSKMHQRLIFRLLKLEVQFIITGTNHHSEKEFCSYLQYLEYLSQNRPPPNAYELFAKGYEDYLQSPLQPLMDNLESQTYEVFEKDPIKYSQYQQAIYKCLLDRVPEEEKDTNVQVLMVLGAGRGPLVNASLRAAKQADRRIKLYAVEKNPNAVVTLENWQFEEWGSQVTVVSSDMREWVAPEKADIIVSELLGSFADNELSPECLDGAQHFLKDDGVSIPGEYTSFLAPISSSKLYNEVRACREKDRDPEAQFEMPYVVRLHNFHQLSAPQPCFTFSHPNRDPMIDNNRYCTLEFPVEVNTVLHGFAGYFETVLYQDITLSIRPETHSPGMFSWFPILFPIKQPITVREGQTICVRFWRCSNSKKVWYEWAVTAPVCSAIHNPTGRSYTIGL

Compound	inhibition (G583 [1])	IC50 [2]	inhibition [3]	EC50 [4]	IC50 [5]	IC50 [6]	IC50 [7]	IC50 [8]	IC50 [9]	IC50 [10]	EC50 [11]	IC50 [12]	inhibition (G411 [13])	EC50 [14]	inhibition (G561 [15])	Activity (G411 [16])	IC50 [17]	inhibition [18]	IC50 [19]	EC50 [20]	further results
O=C(NC[C@H](O)CN1CCc2ccccc2C1)c1ccnc(NC2CCC2)c1	Active	1280 nM	Active	480 nM	1620 nM	230 nM	170 nM	2450 nM	600 nM	830 nM	63 nM	690 nM	Active	1000 nM	Active	Active	8640 nM	Active	570 nM	7 nM	Activity (G411 [21]): Active; inhibition [22]: Active; IC50 [23]: 5010 nM; inhibition [24]: Active; IC50 [25]: 16400 nM; IC50 [26]: 680 nM; IC50 [27]: 640 nM; Activity (G729 [28]): Active; Activity (G561 [29]): Active; inhibition [30]: Active; inhibition [31]: Active; EC50 [32]: 440 nM; Activity (G583 [33]): Active; Activity (G583 [34]): Active; inhibition [35]: Active; Activity (G729 [36]): Active; Activity (G411 [37]): Active; EC50 [38]: 155 nM
Nc1ncnc2c1ccn2[C@@H]1O[C@H]([C@H](O)c2ccccc2)[C@@H](O)[C@H]1O	Active	40 nM	Active	10 nM	20 nM	30 nM	10 nM	30 nM	160 nM	10 nM	0.66 nM	30 nM	Active	10 nM	Active	Active	230 nM	Active	10 nM	9 nM	Activity (G411 [21]): Active; inhibition [22]: Active; IC50 [23]: 40 nM; inhibition [24]: Active; IC50 [25]: 120 nM; IC50 [26]: 20 nM; IC50 [27]: 100 nM; Activity (G729 [28]): Active; Activity (G561 [29]): Active; inhibition [30]: Active; inhibition [31]: Active; EC50 [32]: 15 nM; Activity (G583 [33]): Active; Activity (G583 [34]): Active; inhibition [35]: Active; Activity (G729 [36]): Active; Activity (G411 [37]): Active; EC50 [38]: 3 nM
